Reference: the RNAGym collection of RNA variant scans (doi:10.1126/science.aae0568)
Fewer inactive variants are shown than the library holds.

B1: tRNA (parent)
chain: GUUCCGUUGGCGUAAUGGUAACGCGUCUCCCUCCUAAGGAGAAGACUGCGGGUUCGAGUCCCGUACGGAACG

Variants of: B1
Experiment: yeast fitness relative to wild type (ratio to wild type); higher = fitter; tRNA-Arg(CCU), competitive growth, 37 C, YPD
In short: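 Start and end populations of a pooled competition were compared by 100-nucleotide paired-end sequencing of gene amplicons. The Saccharomyces cerevisiae strains carried tRNA-Arg(CCU) gene variants at the native genomic locus, synthesised with a 3% per-site mutation rate at 69 sites, and competed in YPD at 37°C for 24 hours in six parallel replicates. Darwinian fitness relative to wild type was based on the change in genotype frequencies. Genotypes required ≥ 100 starting reads, and estimates < 0.5 were set to 0.5.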

Variant	yeast fitness
C33G C61G	0.815
C34A G50C G51A C61G	≤ 0.5
C33U C34A U53G U54A	0.588
C33U G44C	0.601
C34A U53A	0.541
C34A U53C	0.559
C34A C60G A70C	≤ 0.5
C34G A57G	0.568
C34G A57U	0.523
C33G A43G U59A	≤ 0.5
C34A U47G C49G C60G	0.571
C33G A45U G51C	≤ 0.5
C34G G38C	0.587
C34G G38A	0.624
C34G A45U U53G A57G	0.569
C33U U54C G58A	0.643
C33G A42G G52A C62U A70U	≤ 0.5
C34A A42U A45G	≤ 0.5
C34G U35A A57U	≤ 0.5
C34G C62A G63A	≤ 0.5
C34G C62G	0.559
C34G C49G G68C	0.629
C33U C34A A43C G48A	≤ 0.5
C33G G41C A43C	≤ 0.5

Variant	yeast fitness
C33G G52A G56U	≤ 0.5
C33U C49G C60G C62G G63A	≤ 0.5
C34G U54G	≤ 0.5
C34G A40C G48A	≤ 0.5
C34A A36C G67A	≤ 0.5
U32G G56A G63C	≤ 0.5
C33G C60G	≤ 0.5
C33G C60A	0.715
C34A A57G	0.715
C34A A57C	≤ 0.5
C33U G50A G52C A65C	0.564
C33U A43G G52A	≤ 0.5
C33G C34G C46G	≤ 0.5
U32G U35A G38C C46G	≤ 0.5
C34G C46A C62U	0.541
C33U A42C U64C A70G	≤ 0.5
C34G A42U G44A A45C G48C U64A	≤ 0.5
C33U G41A C49U C61G	≤ 0.5
C34G A37U C49G	0.576
C33G C55A G58A	0.609
C34G G44A C49A U53A A69U	≤ 0.5
C33A G38C C46A G58C	0.698
C34A A40C A42U	≤ 0.5
C34A C49A U59G C66U	≤ 0.5

Variant	yeast fitness
U32G G39C G52C C61U	≤ 0.5
C33G A42U A45G	≤ 0.5
C33G G51A A65C	0.709
C33G A45U C46U G56C	≤ 0.5
C33A G39C G41C G44C A69C	0.577
C34G G41A A42C C66U	≤ 0.5
C34U A36G C55A	≤ 0.5
U32G U59C C61A	≤ 0.5
C33G A45U G56C	0.637
C34A A36C C61U U64A	≤ 0.5
C34G A42G A43U	0.635
C33U G44C C49U	0.531
U32G G39C C49U G52C	≤ 0.5
C34A A45U C46A G50A U54C C55G	≤ 0.5
C33A A36U G63A	≤ 0.5
C33G G44A G56A C61U	≤ 0.5
C34G A40U A43C C46A G63C	≤ 0.5
C33U A36C U54C	≤ 0.5
C34A C46U	0.615
C34A C46G	0.693
C34A C46A	0.691
C33G A37G A43C G58C	0.547
C33U G48A	0.678
C34A G39C	0.792

Variant	yeast fitness
C33G G39U A69C	≤ 0.5
C33A C46U U59C G67A G68C	≤ 0.5
C34A A40C C61A	≤ 0.5
C33G G39C C55A	≤ 0.5
C33U A43C G63C	≤ 0.5
C33G A36G	0.699
C33U G56A C61G C66U	≤ 0.5
C34A C55G	0.517
C34A C55U	0.524
C34A A57U G67C	0.605
C34G C62G C66G A69C	≤ 0.5
C33A A36C A43U C46G C62G A69U	≤ 0.5
C33U C55U	0.586
C33G G48A	0.629
C33U C62U G63A	≤ 0.5
C34A C49U C61G	≤ 0.5
C34A A42U G68A	≤ 0.5
C33U A42C A70G	0.75
C34G A37C G56A	0.527
C34A A37C G67C A69G	≤ 0.5
C33U A65U	0.816
C33G A65G	0.734
C34G C60U C61U	0.545
C33U A43U C55U	≤ 0.5

Variant	yeast fitness
C34G U35C	0.613
C34G G41C	0.617
C33G G41A A69C	≤ 0.5
C34A A57U U59A	≤ 0.5
C33U A40G	0.71
C33A C34G G50A A70U	≤ 0.5
C33G A42U G63A	0.516
C33G C34U A65U	0.629
C34G C49G C61U A70C	≤ 0.5
C33U A42C G68U	0.538
C33A A45G A70U	0.638
C34A G41A C55G	≤ 0.5
C33A C34U G52A A57G	≤ 0.5
U32G G68C	0.703
C33A A36U C62U	≤ 0.5
C33G G52A	0.582
U32G G51A C55G	≤ 0.5
C33A C34G	0.755
C33A C34A	0.621
C33U G48A C60U U64G A65U A69C	0.571
C33G A40U A70G	0.545
C34A C46U A65C	0.569
C34A C66U	0.764
C34A C66G	0.647

Variant	yeast fitness
C34U A36G A57G	≤ 0.5
C33A C61A C62U C66U	0.562
C34G A36G A57U	≤ 0.5
C33U G39C	0.622
C33U G39A	0.626
C34G U59G G68U	0.576
C33G G44A U47C A57G	≤ 0.5
C33G C62A G67C	≤ 0.5
C34G A45C C62G	≤ 0.5
C33A C49U G52A A70C	≤ 0.5
C33G G38C G41C A43C U47G G67C	0.582
C34G C49G C61U U64A	≤ 0.5
C34G A40G C46G C49A U59C	0.55
C33G G67A	0.672
C34U A36C U53C	≤ 0.5
C34G A43C C49U G56A	≤ 0.5
C34A A65U	0.736
C33U A36C A37G U64C	≤ 0.5
C34G G48C	0.519
C34G C49U A57U	≤ 0.5
C34A A40C U54C C66U	0.623
C33U U35C	0.579
C33U U35A	≤ 0.5
C33G G38C C46A	0.551

Variant	yeast fitness
C33G G44A G56A A65G	0.554
C34G G48C G67A	≤ 0.5
C33G U47A	0.579
C34G G58C A69C	0.576
C34G G52C A70U	0.542
C34A A40U	0.705
C34A A40G	0.609
C34G A42C	0.573
C33G C61A C62U	≤ 0.5
C33U A42G C46A	0.644
C34A G52C G63C	0.681
C34G U59A G68A	≤ 0.5
C34A C60G G68A	0.688
C33U A65C G68C	0.504
C33G C34U G38C U47A	0.517
C33U A65U C66U	≤ 0.5
C33U A45U	0.837
C33U A43U C49G G50C A65C	≤ 0.5
C33U G52A	0.58
C34A U59G	0.745
C33A U35A C62U	0.617
C33U C46U G68C	0.615
C33G A37U A40C A69U	0.543
